Screening results (PubChem BioAssay)
PHOSPHO1 block: PubChem AID 1565. Phosphoethanolamine/phosphocholine phosphatase (Homo sapiens), Q8TCT1. recombinant PHOSPHO1, absorbance phosphatase assay. inhibition, % at 13.3 µM. 1.1% of 290,000 active; in the data active = inhibition above about 60%
Runt-CBFb FRET: inhibitors of RUNX1 Runt–CBFb binding, primary screen, biochemical, FRET, Cerulean-Runt, Venus-CBFb, uHTS | 0.46% of 220,000 active | inhibition, % at 20 µM | AID 1496, 2009 | Cerulean-Runt/Venus-CBFb FRET ratio 530/480, 1 h;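 active = inhibition over about 50% at 20 µM in the single-dose screen, limit read from the data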;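 also: 0% = DMSO wells and 100% = excess unlabeled CBFb competitor control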
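Assay system: Cerulean-Runt domain fusion protein, energy donor; Signal: fluorescence energy transfer, 422 nm excitation, 530/480 nm emission; Timing: 1 h compound exposure, room temperature; Control set: unlabeled CBFb; Medium: Tris buffer pH 7.5 with salts and BSA; Compound: single test concentration of 20 µM, 1% DMSO final; Probe or stimulus: Venus-CBFb 100 nM.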
Runt-SMMHC FRET: inhibitors of RUNX1 Runt–CBFb-SMMHC binding, primary screen, biochemical, FRET, Cerulean-Runt, Venus-CBFb-SMMHC, uHTS; 0.74% of 220,000 active; Cerulean-Runt/Venus-CBFb-SMMHC FRET ratio 530/480, 1 h; AID 1434, 2008; Runt-related transcription factor 1 (Homo sapiens) + Core-binding factor subunit beta …; inhibition, % at 20 µM;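 active = mean inhibition across duplicate retests at 20 µM reaching about 50%, limit read from the data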;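 also: 0% = DMSO wells and 100% = wells with excess untagged CBFb-SMMHC; inhibitors lower the FRET ratio by blocking Runt binding to CBFb-SMMHC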
RanGTP-Imp inh: inhibitors of RanGTP-importin-beta interaction, primary screen, biochemical, FRET, CFP-Ran, YFP-importin-beta, homogeneous. Ran GTPase (GTP-bound) - importin-beta complex. cell-free CFP-Ran/YFP-importin-beta FRET ratio. inhibition, % (test concentration not listed). 1.1% of 300,000 active. AID 2216, 2009;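 active = more than half of the replicate wells show a fall in the fluorescence ratio signal beyond about 16%, limit read from the data, passing the limit was not always enough; inconclusive = exactly half of the replicate wells pass the set limit; inactive = fewer than half of replicates pass the limit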;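 also: 0% = DMSO wells and 100% = Ran loaded with GDP instead of GTP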
Wee1 stabilizer: Wee1 degradation inhibitors, primary screen, cell-based, HeLa, Wee1K328M-luciferase, luminescence | 1.2% of 220,000 active | reporter increase, % at 5 µM | HeLa Luc-Wee1K328M stability; 100% = proteasome inhibitor MG132 effect;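 active = activation above the mean of all tested compounds plus 3 SD, set per screening run, cut at about 8.8% in these data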;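 also: cells exposed to compound for 20 h before luminescence read; 0% = DMSO alone and 100% = MG132 at 30 µM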
Target sequence (P30291 whole entry K328M): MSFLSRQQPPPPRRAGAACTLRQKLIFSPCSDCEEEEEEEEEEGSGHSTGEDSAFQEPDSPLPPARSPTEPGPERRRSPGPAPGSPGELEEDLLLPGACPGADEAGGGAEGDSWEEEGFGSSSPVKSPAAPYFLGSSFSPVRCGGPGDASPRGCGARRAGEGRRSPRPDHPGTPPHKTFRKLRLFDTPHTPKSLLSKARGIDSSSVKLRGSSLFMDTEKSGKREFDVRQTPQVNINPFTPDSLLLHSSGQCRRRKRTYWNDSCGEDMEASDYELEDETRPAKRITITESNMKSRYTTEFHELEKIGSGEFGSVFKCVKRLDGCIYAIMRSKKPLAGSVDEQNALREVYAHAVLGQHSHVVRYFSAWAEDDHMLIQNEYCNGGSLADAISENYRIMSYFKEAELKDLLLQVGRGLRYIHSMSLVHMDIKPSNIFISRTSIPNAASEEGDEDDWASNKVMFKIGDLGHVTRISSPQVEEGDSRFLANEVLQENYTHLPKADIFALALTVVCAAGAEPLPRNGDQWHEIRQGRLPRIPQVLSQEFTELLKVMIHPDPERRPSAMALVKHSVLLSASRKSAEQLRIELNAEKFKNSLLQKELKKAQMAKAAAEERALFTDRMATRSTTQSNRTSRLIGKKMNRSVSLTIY
HMGR II inh: inhibitors of E. faecalis class II HMGR, primary screen, biochemical, Enterococcus faecalis; HMG-CoA reductase (Enterococcus faecalis, mvaE); purified E. faecalis HMGR, NADPH absorbance 340 nm kinetic; inhibition, % at 10 µM; 0.41% of 190,000 active;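 active = inhibition above a set limit, the median over all tested compounds plus 3 SD, cut at about 9.5% in these data; inconclusive = no clear call, values can overlap the other calls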;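 also: enzyme runs in reverse so mevalonate oxidation gives rising NADPH absorbance; 0% = complete reaction with DMSO and 100% = background rate lacking mevalonate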
Starred values were filed as active, the others as inactive; ? = inconclusive; · = no result given; + = active, no number. Rows were chosen to be rich in hits. Some 3.4% of all compounds tested hit in one or more screens of this group.

SMILES	PHOSPHO1 block	Runt-CBFb FRET	Runt-SMMHC FRET	RanGTP-Imp inh	Wee1 stabilizer	HMGR II inh
CCn1cc(Br)c(C(=O)Nc2cccc(Cl)c2)n1	-17.2	1.3	0.9	2.1	-1.5	0.9
CCC(=O)NCCNc1nc2cc(C)cc(C)c2cc1C#N	36.7	2.6	23.1	-11.1	1.1	-2.8
O=c1[nH]cc(N=Cc2cc(Cl)cc(Cl)c2O)c(=O)[nH]1	23.9	·	·	4.9	·	·
COc1ccc(/C=C2\SC(=S)N(NC(=O)c3csc4c3CCCC4)C2=O)cc1	71.7*	-1.2	-12.3	-5.2	-1.1	2.4
Cc1ccccc1OCc1nc2ccc(S(=O)(=O)N3CCOCC3)cc2[nH]1	97.9*	27.7	11.2	·	-2.9	0.7
Cc1cc(C)c2cc(C#N)c(NCCNC(=S)NCCCN3CCOCC3)nc2c1	37.0	23.1	42.9	5.4	-0.1	-0.5
CN1Cc2sc(NC(=S)NC(=O)c3ccccc3)c(C#N)c2CC1(C)C	-64.9	14.0	67.1*	144.8*	-1.6	·
COc1cc(C=O)ccc1OCCCOc1ccc([N+](=O)[O-])cc1	-2.2	-3.5	-1.1	1.7	9.9*	-7.9
CN(CCc1cnn(C)c1)C(=O)C1CCC(=O)N(CC2CCCCC2)C1 (centres undefined)	16.2	·	·	1.1	·	·
Nc1c(C(=O)NCc2ccco2)c2nc3ccccc3nc2n1CCc1ccccc1F	14.4	30.5	·	50.2*	4.2	-3.4
CCOC(=O)c1c2n(c3ccc(O)cc13)CCCCC2	-1.4	-1.7	-4.0	22.0*	3.3	0.4
Nc1nc(SCC(=O)C23CC4CC(CC(C4)C2)C3)n[nH]1	88.5*	-0.1	4.0	?	-2.1	2.1
COc1cc(OC)c(C2CC(=O)N3CN(C)CSC3=C2C#N)cc1OC (centres undefined)	47.9	20.6	27.5	5.2	-1.9	0.3
CSc1ncccc1C(=O)NCC(c1cccs1)N1CCOCC1 (centres undefined)	·	·	·	-2.8	·	·
Cn1c(Cc2c[nH]c3ccccc23)n[nH]c1=S	88.6*	9.5	5.0	-2.7	1.7	-4.3
CCOc1cccc(OCCOCCNC(C)(C)C)c1	-9.3	-0.8	-6.7	-1.1	0.6	-6.5
O=C(N/N=C/c1cccc([N+](=O)[O-])c1)c1ccc(Br)cc1	64.7*	·	·	3.2	2.3	-1.5
CC1Cc2ccccc2N1C(=O)CSc1nnnn1C(C)C (centres undefined)	62.3*	-4.3	-1.8	?	-1.1	-2.7
CCC(NC(=O)Cc1c(C)c2c(cc(C)c3c(C)c(C)oc32)oc1=O)C(=O)O (centres undefined)	37.3	·	·	0.0	·	·
COc1ccc(N2C(=O)CC(Sc3ncn[nH]3)C2=O)c(OC)c1 (centres undefined)	92.2*	17.3	13.9	0.3	-2.2	3.2
Cn1c(COc2ccccc2)nnc1SCC(=O)Nc1ccc2c(c1)OCO2	61.0*	-0.3	-3.0	0.2	-1.5	-0.9
COc1ccc(CCNC(=O)c2cc(S(=O)(=O)N3CCCCC3)c[nH]2)cc1OC	-19.3	·	·	0.4	·	·
CCN1/C(=C2/SC(=S)N(NC(C)=O)C2=O)Sc2ccc(OC)cc21	7.8	·	·	34.4*	·	·
Cn1c(=O)c2c(ncn2CC(=O)Nc2ccccc2)n(C)c1=O	3.2	0.0	-1.2	6.7	-1.0	0.8
N#CC1=C2SCN(c3ccccc3)CN2C(=O)CC1c1cccs1 (centres undefined)	81.0*	31.9	28.5	-0.1	-1.8	-8.8
SMILES	PHOSPHO1 block	Runt-CBFb FRET	Runt-SMMHC FRET	RanGTP-Imp inh	Wee1 stabilizer	HMGR II inh
Cc1ccccc1C(=O)c1cccn1CC(=O)NC1CCCC(C)C1C (centres undefined)	17.1	·	·	3.5	·	·
CC(=O)Nc1ccc(N(C(=O)c2ccccn2)C(C(=O)NC2CCCCC2)c2ccc(F)cc2)cc1 (centres undefined)	30.5	·	·	1.6	·	·
COc1ccc(C(=O)Nc2cc3c(oc2=O)CCCC3=O)cc1	28.5	1.8	1.5	-1.1	1.3	0.7
O=C(O)c1ccc(Cl)cc1Nc1nc2cc(Cl)ccc2o1	6.3	·	·	-2.0	·	·
CCCc1cc(=O)oc2cc(C)cc(OCC(=O)N3CCC(C(=O)O)CC3)c12	23.4	·	·	-1.3	·	·
COC(=O)c1ccc(C(=O)OC)c(NC(=S)N2CCN(C)CC2)c1	-38.4	12.0	20.8	31.7*	-0.7	-8.9
CCn1c(=O)c2ccccc2n(Cc2cccc(C)c2)c1=O	·	·	·	-0.4	·	·
CCCc1nc2ccccc2n1CCc1ccccc1	-9.8	-2.6	-0.8	?	-0.7	2.1
CCc1ccc(NC(=O)Nc2ccsc2C(=O)OC)cc1	36.4	·	·	3.0	·	·
CCn1c(CSc2nc3ccccc3s2)n[nH]c1=S	95.8*	-10.1	6.3	1.3	-0.2	-0.3
N#Cc1cc2c(=O)n3ccccc3nc2n(Cc2ccco2)c1=NC(=O)c1ccco1	-6.2	3.5	·	55.7*	-1.8	2.8
CCCN1CN(CCc2ccccc2)CNC1=S	-29.4	0.3	-1.9	1.9	-2.8	-0.3
CCn1c(COc2ccc(Cl)cc2)nnc1SCC(=O)Nc1ccc2c(c1)OCO2	60.5*	-5.3	13.2	4.7	1.5	-2.8
Cc1sc2ncnc(SCC(=O)N(C(C)C)C(C)C)c2c1C	20.3	-0.9	-3.1	0.1	-2.4	10.8*
CCCCNC(=O)c1cc2c(=O)n3cccc(C)c3nc2n(Cc2ccncc2)c1=N	9.7	19.5	70.2*	188.1*	-3.1	-3.2
CC(=O)C1=C(O)C(=O)N(c2ccc(Br)cn2)C1c1ccc(Br)cc1 (centres undefined)	19.5	-1.0	2.1	2.7	10.5*	·
O=C(OCC(=O)N1CCN(c2ccccc2)CC1)c1cc(Cl)ccc1[N+](=O)[O-]	4.5	·	·	-0.3	·	·
CC(C)CC(=O)Nc1nnc(SCC(=O)NCc2ccc3c(c2)OCO3)s1	49.4	-0.7	-0.9	-2.1	-1.9	-4.9
C=CCOC(=O)c1ccc(N2CCN(c3ccccc3)CC2)nc1	32.7	·	·	0.2	·	·
Cc1cccc2nc(CNC(=O)CC3C(=O)NCCN3Cc3cccc(F)c3)cn12 (centres undefined)	22.3	·	·	5.1	·	·
